Drawing on ChEMBL document CHEMBL1152895, “Diacylhydrazine derivatives as novel potential chitin biosynthesis inhibitors: design, synthesis, and structure-activity relationship” (Eur J Med Chem, 2009), this text covers inhibition for 19 compounds.

Active and inactive are the calls of the source. No cut-off for these calls is given here.

This test relates to Saccharomyces cerevisiae. Put plainly: Inhibition of yeast chitin synthase at 100 ug/mL by high throughput assay. An outline of the steps: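 Cell-extract enzymatic assay of chitin synthesis. Cells were pelleted at 1500 × g for 10 min at 4 °C, then broken by grinding with glass beads under liquid nitrogen. Activity was scored as percent inhibition, also converted to D = log[a/(100−a)] − log Mw.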
As to `CCCCC(CCCC)N(NC(=O)c1ccc(CC)cc1)C(=O)CCl`, the inhibition result was “Active”.

On to `CCCCC(CCCC)N(NC(=O)c1ccc(Cl)cc1)C(=O)c1cc(C)cc(C)c1`, for which the inhibition entry is “Active”.

On to `CCCCC(CCCC)N(NC(=O)c1ccccc1Cl)C(=O)c1cc(C)cc(C)c1`, for which the inhibition entry was “Active”.

In the case of `CCCCC(CCCC)N(NC(=O)c1ccc(CC)cc1)C(=O)c1cc(F)c(OC)c(F)c1F`, the inhibition result was “Active”.

In turn, `CCCCC(CCCC)N(NC(=O)c1ccc(CC)cc1)C(=O)c1ccccc1OC` came in with an inhibition of 79%.

For the compound `CCCCC(CCCC)N(NC(=O)c1cccc(OC)c1)C(=O)c1ccccc1`, the inhibition entry was “Active”.

As for `CCCCC(CCCC)N(NC(=O)c1ccc(Cl)cc1)C(=O)c1ccccc1OC`, the inhibition result was “Active”.

For `CCCCC(CCCC)N(NC(=O)c1ccc(CC)cc1)C(=O)c1cc(C)cc(C)c1`, the inhibition result was “Active”.

For `CCCCC(CCCC)N(NC(=O)c1ccccc1Cl)C(=O)c1ccccc1`, the inhibition result was “Active”.

On to `CCCCC(CCCC)N(NC(=O)c1ccc(CC)cc1)C(=O)c1ccc2c(c1)OCO2`, for which the inhibition entry was “Active”.

Consider `CCCCC(CCCC)N(NC(=O)c1ccccc1Cl)C(=O)c1ccccc1OC`, for which the inhibition stood at 81%.

Turning to `CCCCC(CCCC)N(NC(=O)c1ccccc1Cl)C(=O)c1ccc(F)cc1`, the inhibition entry is “Active”.

Turning to `CCCCC(CCCC)N(NC(=O)c1cc(C)cc(C)c1)C(=O)c1ccc(CC)cc1`, the inhibition result was “Active”.

On to `CCCCC(CCCC)N(NC(=O)c1ccc(Cl)cc1Cl)C(=O)c1cc(C)cc(C)c1`, for which the inhibition result was “Active”.

On to `CCCCC(CCCC)N(NC(=O)c1cc(OC)c(OC)c(OC)c1)C(=O)c1cc(F)c(OC)c(F)c1F`, for which the inhibition entry was “Active”.

Turning to `CCCCC(CCCC)N(NC(=O)c1cc(OC)c(OC)c(OC)c1)C(=O)c1cc(C)cc(C)c1`, the inhibition entry is “Active”.

For `CCCCC(CCCC)N(NC(=O)c1ccc(CC)cc1)C(=O)c1ccccc1Cl`, the inhibition result was “Active”.

Regarding `CCCCC(CCCC)N(NC(=O)c1ccccc1Cl)C(=O)c1cccc(F)c1`, the inhibition result is “Active”.

On to `CCCCC(CCCC)N(NC(=O)c1cc(OC)c(OC)c(OC)c1)C(=O)c1ccccc1Cl`, for which the inhibition result was “Active”.

The term inhibition denotes how much of the control response was suppressed.
